Results reported in ChEMBL document CHEMBL4382197, “Discovery of QCA570 as an Exceptionally Potent and Efficacious Proteolysis Targeting Chimera (PROTAC) Degrader of the Bromodomain and Extra-Terminal (BET) Proteins Capable of Inducing Complete and Durable Tumor Regression” (J Med Chem, 2018).
Active and inactive are the calls of the source. The calls are words filed in the database; no cut-off is given here.

What was measured:
[1] = molecular target: Bromodomain-containing protein 4 (Homo sapiens, UniProt O60885)
RS4-11 [2] = test: Induction of apoptosis in human RS4:11 cells assessed as PARP cleavage at 0.1 to 10 nM after 24 hrs by Western blot analysis; type: functional, cell-based
Outline: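 Cells (1.5–2×10^6/well) were treated for 24 h, washed in cold PBS and lysed in RIPA with protease inhibitors. 20 µg lysate was run on 4–20% or 4–12% gels and transferred to PVDF. Blots were probed for cleaved PARP and cleaved caspase 3, with GAPDH as loading control. Detection by ECL.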

[3] = molecular target: T1, Protein cereblon/Bromodomain-containing protein 3/Cullin-4A (Homo sapiens) (UniProt Q15059+Q96SW2+Q13619); test: Protac activity at cereblon/cullin 4A/BRD3 in human RS4:11 cells in assessed as BRD3 degradation at 0.1 nM after 3 hrs by Western blot analysis; type: cell-based
MOLM-13 = test: Growth inhibition of human MOLM13 cells after 96 hrs by CCK8 assay; type: functional, cell-based; conditions: MOLM-13, 96 h
RS4-11 [4] = test: Growth inhibition of human RS4:11 cells after 96 hrs by CCK8 assay; type: functional, cell-based; conditions: RS4-11, 96 h
[5] = molecular target: T2, Protein cereblon/Bromodomain-containing protein 2/Cullin-4A (Homo sapiens) (UniProt P25440+Q96SW2+Q13619); test: Protac activity at cereblon/cullin 4A/BRD2 in human RS4:11 cells assessed as BRD2 degradation at 0.1 nM after 3 hrs by Western blot analysis; type: cell-based
MV4-11 = test: Growth inhibition of human MV4-11 cells after 96 hrs by CCK8 assay; type: functional, cell-based; conditions: MV4-11, 96 h
[6] = molecular target: Protein cereblon/Bromodomain-containing protein 4/Bromodomain-containing protein 3/Bromodomain-containing protein 2 (Homo sapiens) (UniProt P25440+O60885+Q15059+Q96SW2); test: Protac activity at cereblon/cullin 4A/BET in human RS4:11 cells assessed as reduction in c-myc protein levels at 0.1 nM after 3 hrs by Western blot analysis; type: cell-based
[7] = molecular target: T3, Protein cereblon/Bromodomain-containing protein 4/Cullin-4A (Homo sapiens) (UniProt O60885+Q96SW2+Q13619); test: Protac activity at cereblon/cullin 4A/BRD4 in human RS4:11 cells assessed as BRD4 degradation at 0.1 nM after 3 hrs by Western blot analysis; type: cell-based
RS4-11 [8] = test: Induction of apoptosis in human RS4:11 cells assessed as PARP cleavage at 10 uM after 24 hrs by Western blot analysis; type: functional, cell-based
[9] = molecular target: T1, Protein cereblon/Bromodomain-containing protein 3/Cullin-4A (Homo sapiens); test: Protac activity at cereblon/cullin 4A/BRD3 in human MV4-11 cells assessed as BRD3 degradation at 1 to 10 uM after 3 to 24 hrs by Western blot analysis; type: cell-based
Outline: (§1)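 Cells are used within two months of thawing. […] 1.5–2×10^6 cells/well are treated for 3 h or 24 h, then lysed in RIPA with protease inhibitors. 20 µg lysate is blotted to PVDF and probed with rabbit polyclonal anti-BRD2 or anti-BRD3. GAPDH is the loading control, detected by ECL.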

[10] = molecular target: T1, Protein cereblon/Bromodomain-containing protein 3/Cullin-4A (Homo sapiens); test: Protac activity at cereblon/cullin 4A/BRD3 in human RS4:11 cells assessed as BRD3 degradation at 1 to 10 uM after 3 to 24 hrs by Western blot analysis; type: cell-based
Outline: as §1

[11] = molecular target: T3, Protein cereblon/Bromodomain-containing protein 4/Cullin-4A (Homo sapiens); test: Protac activity at cereblon/cullin 4A/BRD4 in human RS4:11 cells assessed as BRD4 degradation by Western blot analysis; type: cell-based
[12] = molecular target: T2, Protein cereblon/Bromodomain-containing protein 2/Cullin-4A (Homo sapiens); test: Protac activity at cereblon/cullin 4A/BRD2 in human RS4:11 cells assessed as BRD2 degradation by Western blot analysis; type: cell-based
[13] = molecular target: T1, Protein cereblon/Bromodomain-containing protein 3/Cullin-4A (Homo sapiens); test: Protac activity at cereblon/cullin 4A/BRD3 in human RS4:11 cells in assessed as BRD3 degradation by Western blot analysis; type: cell-based
[14] = molecular target: T3, Protein cereblon/Bromodomain-containing protein 4/Cullin-4A (Homo sapiens); test: Protac activity at cereblon/cullin 4A/BRD4 in human RS4:11 cells assessed as BRD4 degradation at 0.1 to 1 uM after 3 to 24 hrs by Western blot analysis; type: cell-based
[15] = molecular target: T2, Protein cereblon/Bromodomain-containing protein 2/Cullin-4A (Homo sapiens); test: Protac activity at cereblon/cullin 4A/BRD2 in human RS4:11 cells assessed as induction of BRD2 degradation at 0.1 to 1 uM after 3 to 24 hrs by Western blot analysis; type: cell-based
[16] = molecular target: T1, Protein cereblon/Bromodomain-containing protein 3/Cullin-4A (Homo sapiens); test: Protac activity at cereblon/cullin 4A/BRD3 in human RS4:11 cells in assessed as BRD3 degradation at 0.1 to 1 uM after 3 to 24 hrs by Western blot analysis; type: cell-based

T2 sequence (P25440 whole entry, looked up): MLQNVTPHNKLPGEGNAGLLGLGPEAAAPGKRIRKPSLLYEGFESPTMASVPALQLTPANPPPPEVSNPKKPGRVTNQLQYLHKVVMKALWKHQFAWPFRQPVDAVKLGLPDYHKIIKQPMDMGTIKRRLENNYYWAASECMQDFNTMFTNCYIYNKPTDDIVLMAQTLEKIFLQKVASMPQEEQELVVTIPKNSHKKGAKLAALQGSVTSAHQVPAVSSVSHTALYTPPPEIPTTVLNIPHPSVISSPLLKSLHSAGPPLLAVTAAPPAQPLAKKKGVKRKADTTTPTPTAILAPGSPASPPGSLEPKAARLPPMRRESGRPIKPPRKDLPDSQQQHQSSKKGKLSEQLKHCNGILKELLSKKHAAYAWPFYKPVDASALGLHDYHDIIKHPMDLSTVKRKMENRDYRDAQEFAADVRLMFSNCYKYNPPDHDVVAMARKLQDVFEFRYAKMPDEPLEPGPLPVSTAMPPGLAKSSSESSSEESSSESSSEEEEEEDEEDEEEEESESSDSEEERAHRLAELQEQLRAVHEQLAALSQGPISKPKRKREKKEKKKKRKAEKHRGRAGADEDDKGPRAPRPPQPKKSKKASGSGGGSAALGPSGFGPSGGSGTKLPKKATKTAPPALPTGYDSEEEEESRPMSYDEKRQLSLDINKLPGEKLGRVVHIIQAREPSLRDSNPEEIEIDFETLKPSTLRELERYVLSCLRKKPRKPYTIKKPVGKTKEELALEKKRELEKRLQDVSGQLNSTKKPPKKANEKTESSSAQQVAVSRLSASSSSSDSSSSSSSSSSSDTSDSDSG
T2 sequence (Q13619 whole entry, looked up): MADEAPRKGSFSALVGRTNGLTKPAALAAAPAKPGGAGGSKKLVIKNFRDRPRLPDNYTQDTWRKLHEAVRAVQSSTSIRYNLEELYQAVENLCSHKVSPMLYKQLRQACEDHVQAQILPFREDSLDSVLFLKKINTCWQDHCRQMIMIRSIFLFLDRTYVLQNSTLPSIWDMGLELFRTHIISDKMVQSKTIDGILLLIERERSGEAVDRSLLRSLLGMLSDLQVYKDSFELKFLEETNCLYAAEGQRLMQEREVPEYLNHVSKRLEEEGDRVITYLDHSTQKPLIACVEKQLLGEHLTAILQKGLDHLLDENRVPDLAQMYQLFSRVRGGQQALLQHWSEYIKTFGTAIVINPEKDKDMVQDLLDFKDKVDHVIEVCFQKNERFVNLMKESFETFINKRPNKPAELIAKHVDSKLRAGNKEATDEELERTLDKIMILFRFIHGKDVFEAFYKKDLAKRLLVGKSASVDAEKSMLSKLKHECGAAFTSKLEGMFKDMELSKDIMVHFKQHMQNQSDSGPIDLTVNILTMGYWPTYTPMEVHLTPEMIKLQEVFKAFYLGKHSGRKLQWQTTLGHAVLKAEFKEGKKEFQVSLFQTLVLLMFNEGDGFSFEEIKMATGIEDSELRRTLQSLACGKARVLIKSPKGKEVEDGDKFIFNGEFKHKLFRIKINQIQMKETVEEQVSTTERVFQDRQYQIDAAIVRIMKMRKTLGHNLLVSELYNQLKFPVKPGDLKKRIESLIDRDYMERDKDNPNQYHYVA
T2 sequence (Q96SW2 whole entry, looked up): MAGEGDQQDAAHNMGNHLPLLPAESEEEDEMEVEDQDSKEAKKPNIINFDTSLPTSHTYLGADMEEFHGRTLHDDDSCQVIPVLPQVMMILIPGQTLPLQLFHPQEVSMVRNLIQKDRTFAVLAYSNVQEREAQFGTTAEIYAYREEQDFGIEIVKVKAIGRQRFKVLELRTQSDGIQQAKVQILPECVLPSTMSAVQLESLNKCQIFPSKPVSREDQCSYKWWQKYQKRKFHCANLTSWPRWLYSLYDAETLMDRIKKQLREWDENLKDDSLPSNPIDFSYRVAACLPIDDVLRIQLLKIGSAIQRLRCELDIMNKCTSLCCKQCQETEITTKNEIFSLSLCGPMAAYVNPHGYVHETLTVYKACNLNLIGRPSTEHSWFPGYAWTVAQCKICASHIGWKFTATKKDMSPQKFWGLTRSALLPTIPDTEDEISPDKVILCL
T1 sequence (Q13619 whole entry, looked up): as the sequence (Q13619 whole entry, looked up) above
T1 sequence (Q15059 whole entry, looked up): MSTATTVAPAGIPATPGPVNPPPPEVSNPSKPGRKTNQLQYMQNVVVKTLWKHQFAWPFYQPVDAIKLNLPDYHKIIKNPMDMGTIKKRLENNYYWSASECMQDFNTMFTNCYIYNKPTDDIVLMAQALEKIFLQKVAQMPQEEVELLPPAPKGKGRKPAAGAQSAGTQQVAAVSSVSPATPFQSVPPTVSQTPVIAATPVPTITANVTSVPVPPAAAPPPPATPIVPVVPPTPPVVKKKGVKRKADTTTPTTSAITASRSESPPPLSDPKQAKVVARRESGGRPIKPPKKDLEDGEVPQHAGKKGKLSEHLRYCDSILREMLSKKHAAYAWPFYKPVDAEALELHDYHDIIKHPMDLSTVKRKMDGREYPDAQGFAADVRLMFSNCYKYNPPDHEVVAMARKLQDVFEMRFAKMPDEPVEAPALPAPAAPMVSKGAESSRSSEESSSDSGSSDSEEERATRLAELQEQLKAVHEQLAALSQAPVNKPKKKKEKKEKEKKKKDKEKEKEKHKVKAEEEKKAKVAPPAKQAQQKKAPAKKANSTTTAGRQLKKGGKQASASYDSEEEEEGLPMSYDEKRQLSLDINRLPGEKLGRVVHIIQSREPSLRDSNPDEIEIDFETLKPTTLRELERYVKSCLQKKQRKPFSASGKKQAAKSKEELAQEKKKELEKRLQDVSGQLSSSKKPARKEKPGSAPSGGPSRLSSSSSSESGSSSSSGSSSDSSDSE
T1 sequence (Q96SW2 whole entry, looked up): as the sequence (Q96SW2 whole entry, looked up) above
Protein cereblon/Bromodomain-containing protein 4/Bromodomain-containing protein 3/Bromodomain-containing protein 2 (Homo sapiens), sequence (P25440 whole entry, looked up, other chains not shown): as the sequence (P25440 whole entry, looked up) above
Protein cereblon/Bromodomain-containing protein 4/Bromodomain-containing protein 3/Bromodomain-containing protein 2 (Homo sapiens), sequence (Q15059 whole entry, looked up, other chains not shown): as the sequence (Q15059 whole entry, looked up) above
Protein cereblon/Bromodomain-containing protein 4/Bromodomain-containing protein 3/Bromodomain-containing protein 2 (Homo sapiens), sequence (Q96SW2 whole entry, looked up, other chains not shown): as the sequence (Q96SW2 whole entry, looked up) above

Compound | IC50 (MOLM-13) [nM] | IC50 (RS4-11 [4]) [nM] | IC50 (MV4-11) [nM] | other results
Cc1nnc2n1-c1scc(Cc3ccccc3)c1COC2 | – | – | – | IC50 [1]: 2300 nM; Ki [1]: 820 nM
Cc1nnc2n1Cc1sc(C#Cc3cnn(CCCCNc4cccc5c4C(=O)N(C4CCC(=O)NC4=O)C5=O)c3)c(Cc3ccccc3)c1OC2 (centres undefined) | 0.19 | 0.02 | 0.0654 | Activity (RS4-11 [2]): Active; Activity [3]: Active; Activity [5]: Active; Activity [6]: Active; Activity [7]: Active
Cc1nnc2n1Cc1sc(C#Cc3cnn(CCCNc4cccc5c4CN(C4CCC(=O)NC4=O)C5=O)c3)c(Cc3ccccc3)c1OC2 (centres undefined) | 0.51 | 0.025 | 0.035 | –
Cc1nnc2n1-c1sc(C#Cc3cnn(C)c3)c(Cc3ccccc3)c1COC2 | – | – | – | Activity (RS4-11 [8]): Active; Activity [9]: inactive; Activity [10]: Active
Cc1nnc2n1Cc1sc(C#Cc3cnn(CCCCCNc4cccc5c4C(=O)N(C4CCC(=O)NC4=O)C5=O)c3)c(Cc3ccccc3)c1OC2 (centres undefined) | 0.19 | 0.02 | 0.092 | Activity (RS4-11 [2]): Active; Activity [3]: Active; Activity [5]: Active; Activity [6]: Active; Activity [7]: Active
Cc1nnc2n1Cc1sc(C#Cc3cnn(CCCCNc4cccc5c4CN(C4CCC(=O)NC4=O)C5=O)c3)c(Cc3ccccc3)c1OC2 (centres undefined) | 0.18 | 0.0012 | – | –
Cc1nnc2n1Cc1sc(C#Cc3cnn(COc4cccc5c4C(=O)N(C4CCC(=O)NC4=O)C5=O)c3)c(Cc3ccccc3)c1OC2 (centres undefined) | 311 | 20.8 | 19.7 | Activity [11]: Dose-dependent effect; Activity [12]: Dose-dependent effect; Activity [13]: Dose-dependent effect
Cc1nnc2n1Cc1sc(C#Cc3cnn(-c4cccc5c4C(=O)N(C4CCC(=O)NC4=O)C5=O)c3)c(Cc3ccccc3)c1OC2 (centres undefined) | > 1000 | > 1000 | > 1000 | Activity [14]: inactive; Activity [15]: inactive; Activity [16]: inactive
Cc1nnc2n1Cc1sc(C#Cc3cnn(CCCNc4cccc5c4C(=O)N(C4CCC(=O)NC4=O)C5=O)c3)c(Cc3ccccc3)c1OC2 (centres undefined) | 0.56 | 0.038 | 0.138 | Activity (RS4-11 [2]): Active; Activity [3]: Active; Activity [5]: Active; Activity [7]: Active
Cc1sc2c(c1C)COCc1nnc(C)n1-2 | – | – | – | IC50 [1]: 4400 nM; Ki [1]: 1500 nM
Cc1nnc2n1Cc1sc(C#Cc3cnn(CCNc4cccc5c4C(=O)N(C4CCC(=O)NC4=O)C5=O)c3)c(Cc3ccccc3)c1OC2 (centres undefined) | 2.23 | 0.379 | 0.47 | Activity (RS4-11 [2]): Active
Cc1nnc2n1Cc1sc(C#Cc3cnn(CCCC#Cc4cccc5c4CN(C4CCC(=O)N(C)C4=O)C5=O)c3)c(Cc3ccccc3)c1OC2 (centres undefined) | 183 | 43.7 | 25.8 | –
Cc1nnc2n1-c1sc(C3CCOCC3)c(Cc3ccccc3)c1COC2 | – | – | – | IC50 [1]: 8100 nM; Ki [1]: 2800 nM
Cc1nnc2n1-c1sc(C#N)c(Cc3ccccc3)c1COC2 | – | – | – | IC50 [1]: 720 nM; Ki [1]: 250 nM
Cc1nnc2n1Cc1sc(C#Cc3cnn(CCCC#Cc4cccc5c4C(=O)N(C4CCC(=O)NC4=O)C5=O)c3)c(Cc3ccccc3)c1OC2 (centres undefined) | 1.6 | 0.39 | 0.72 | –
Cc1nnc2n1Cc1sc(C#Cc3cnn(CCCCCc4cccc5c4CN(C4CCC(=O)NC4=O)C5=O)c3)c(Cc3ccccc3)c1OC2 (centres undefined) | 0.53 | 0.081 | 0.14 | –
